We go through one compound from ChEMBL document CHEMBL3808288, “Identification and in Vivo Evaluation of Liver X Receptor β-Selective Agonists for the Potential Treatment of Alzheimer's Disease” (J Med Chem, 2016).

Series [1] has as its system Rattus norvegicus. In words: Increase in amyloid beta level in CSF of Wistar Han rat at 100 mg/kg, sc dosed for 4 days by western blotting method. The series is classed as functional, organism-based. The gist of the method: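 Rats were dosed subcutaneously for 4 days, and apoE and Aβ were then measured in CSF.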
(In general: In western blotting, separated proteins are transferred to a membrane and probed.)

The nature of series [2]: Volume of distribution at steady state in rhesus monkey. It is filed as ADME, organism-based, Macaca mulatta. The following applies: in vivo, read-out: Vdss.
Series [3] in a line: Clearance in rhesus monkey. The following applies: in vivo. It is filed as ADME, organism-based, Macaca mulatta.
Series [4] concerns Mus musculus. In words: Activation of LXR in Tg2576 transgenic mouse assessed decrease in DEA-soluble amyloid-beta level in brain at 50 mg/kg, sc dosed for 3 weeks. It is filed as functional. As to conditions: 504 h. The method in brief:
(§1)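 12-month-old Tg2576 mice were dosed subcutaneously for three weeks. Brain was assayed for ABCA1 protein, soluble apoE and DEA-soluble Aβ, and plasma and liver were assayed for triglycerides. Groups were compared with vehicle by ANOVA.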

Series [5] has as its system Mus musculus. The series can be described thus: Reversal of hyperlocomotary behavior in Tg2576 transgenic mouse at 50 mg/kg, sc dosed for 16 days by open field test. The series is classed as functional, organism-based. The method in brief:
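Mice from the three-week subcutaneous study were tested in the open field for locomotor activity after 16 days of dosing. Wild-type mice were included for comparison.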

The test system of series [6] is Mus musculus. The series can be described thus: Toxicity in Tg2576 transgenic mouse assessed as change in liver triglyceride level at 50 mg/kg, sc dosed for 3 weeks. The following applies: in vivo, 504 h. It is filed as organism-based. The gist of the method: as §1
For series [7], the system named is Mus musculus. In words: Activation of LXR in Tg2576 transgenic mouse assessed increase in brain ABCA1 level at 50 mg/kg, sc dosed for 3 weeks by western blotting method. The series is classed as functional, organism-based. The gist of the method:
as §1

Series [8] in a line: Half life of compound in rhesus monkey. The series is classed as ADME, organism-based, Macaca mulatta. As to conditions: in vivo.
In series [9] the test system is Rattus norvegicus. In words: Toxicity in Wistar Han rat assessed as change in plasma triglyceride level at 100 mg/kg, sc dosed for 4 days […]. It is filed as organism-based. The following applies: in vivo, 96 h.
Series [10] has as its target T1, Oxysterols receptor LXR-beta (Homo sapiens, UniProt P55055).
T1 sequence (P55055 whole entry): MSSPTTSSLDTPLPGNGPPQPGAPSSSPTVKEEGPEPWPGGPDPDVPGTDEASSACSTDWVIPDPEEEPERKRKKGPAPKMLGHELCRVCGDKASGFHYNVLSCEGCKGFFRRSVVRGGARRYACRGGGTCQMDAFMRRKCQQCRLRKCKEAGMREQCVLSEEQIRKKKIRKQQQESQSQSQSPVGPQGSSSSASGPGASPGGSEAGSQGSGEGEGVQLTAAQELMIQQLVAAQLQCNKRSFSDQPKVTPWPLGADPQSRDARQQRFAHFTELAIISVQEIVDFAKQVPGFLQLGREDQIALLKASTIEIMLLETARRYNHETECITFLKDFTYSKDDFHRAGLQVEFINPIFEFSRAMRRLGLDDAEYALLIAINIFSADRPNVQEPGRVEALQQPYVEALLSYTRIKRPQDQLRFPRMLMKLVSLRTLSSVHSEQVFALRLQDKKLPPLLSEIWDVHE
In words: Agonist activity at GST-tagged LXRbeta-LBD (unknown origin) by LanthaScreen TR-FRET liver X receptor coactivator assay. The gist of the method:
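Cofactor recruitment assay using the ligand binding domains of LXRβ or LXRα. The read-out was EC50 and Emax, with Emax relative to a full agonist control.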

For series [11], the system named is Rhesus monkey. In words: Increase in LDL cholesterol level in rhesus monkey at 10 to 20 mg/kg, po qd for 2 weeks. It is filed as ADME, organism-based, Macaca mulatta. The following applies: in vivo, 336 h. The method in brief: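 Rhesus monkeys were dosed orally once daily for 2 weeks. LDL and HDL cholesterol were measured in serum at trough after the last dose and compared with baseline serum samples taken before dosing.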

Series [12] has as its system Rattus norvegicus. In words: Toxicity in Wistar Han rat assessed as change in liver triglyceride level at 100 mg/kg, sc dosed for 4 days […]. The series is classed as organism-based. As to conditions: in vivo, 96 h.
The nature of series [13]: Protein binding in rhesus monkey plasma. The series is classed as ADME, cell-free, Macaca mulatta. As to conditions: read-out: PPB (converted).
In series [14] the test system is Rhesus monkey. The series can be described thus: Increase in apoE level in CSF of rhesus monkey at 10 and 20 mg/kg, po administered for 2 weeks by apoE ELISA relative to control. The series is classed as functional, Macaca mulatta. The gist of the method:
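Rhesus monkeys were dosed orally once daily for 2 weeks after randomisation on baseline lipids, liver enzymes and liver fat. CSF was taken by lumbar puncture at baseline and at trough after the last dose, and apoE was measured against baseline.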

Molecules are shown by their SMILES. The source made the active and inactive calls. The calls are words filed in the database; no cut-off is given here.

For the compound `CC(C)[C@@](O)(C(=O)N1CCC(C2CCN(c3ccc(C(=O)N(C)C)c(Cl)c3)CC2)CC1)C(F)(F)F`, the outcome in series [1], in [5] and in series [7] was Active. In addition, the Vd in [2] was 2.7 L/kg. This compound also registered a clearance in series [3] of 1.08 L/h/kg. In series [4], this compound registered an inhibition in vivo at 50 mg/kg of 28%. For the same compound, the Activity result in series [6] is recorded as “Non-toxic”; in series [9], “Non-toxic”; in [11], “Toxic”; in [12], “Non-toxic”. This compound also had a half-life in series [8] of 2 h. Further, it took 0.03 µM to reach a half-maximal effect in [10] (EC50). For the same compound, the fraction unbound in series [13] is 0.007. For the same compound, in series [14], the “fold change (FC)” value came to 3.

By clearance is commonly meant the rate of elimination divided by the concentration. Broadly, the inhibition in vivo is the percentage by which the read-out fell short of the control. The term half-life denotes the time in which the quantity being followed falls by half. The EC50 is the concentration that produces a half-maximal response.
